Source: PubChem (Johns Hopkins Ion Channel Center)
Only some compounds are listed: those with a hit (about 3.7% of all), similar ones and a draw of the others.
KCNQ1 pot = potentiates or activates the human KCNQ1 potassium channel. CHO-K1 KCNQ1, thallium flux FluxOR fluorescence; active compounds read high. P51787. hit rate 0.35% among 310,000. B-score at 10 µM;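 active = fluorescence ratio B-score, a plate-corrected score, at least three library SD, with initial intensity B-score within 5 SD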
Target sequence (P51787 whole entry, looked up): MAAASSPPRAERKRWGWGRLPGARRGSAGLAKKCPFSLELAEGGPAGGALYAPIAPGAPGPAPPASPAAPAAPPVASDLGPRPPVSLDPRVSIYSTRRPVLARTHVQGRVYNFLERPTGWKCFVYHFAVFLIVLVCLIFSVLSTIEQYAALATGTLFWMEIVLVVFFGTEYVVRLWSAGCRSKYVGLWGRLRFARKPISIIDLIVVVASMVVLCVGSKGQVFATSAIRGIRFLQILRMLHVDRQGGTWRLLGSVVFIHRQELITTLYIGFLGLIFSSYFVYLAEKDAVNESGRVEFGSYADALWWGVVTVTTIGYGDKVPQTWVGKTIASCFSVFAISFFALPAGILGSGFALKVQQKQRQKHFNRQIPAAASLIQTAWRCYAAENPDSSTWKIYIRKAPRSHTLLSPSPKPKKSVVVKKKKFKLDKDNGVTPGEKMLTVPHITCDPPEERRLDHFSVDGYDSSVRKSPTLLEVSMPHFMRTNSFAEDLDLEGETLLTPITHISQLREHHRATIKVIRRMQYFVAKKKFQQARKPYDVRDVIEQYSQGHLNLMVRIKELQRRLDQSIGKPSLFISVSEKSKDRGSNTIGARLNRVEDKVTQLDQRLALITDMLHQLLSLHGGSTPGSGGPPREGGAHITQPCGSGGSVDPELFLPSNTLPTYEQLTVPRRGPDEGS
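assay system = KCNQ1-transfected CHO-K1 cells | medium = assay buffer with matched DMSO | probe or stimulus = depolarizing K+/Tl+ stimulus, K2SO4 and Tl2SO4 each 12.5 mM in 5x stock | dosing = single dose | incubation = dye 90 min, compound 20 min, room temperature | detection = kinetic FluxOR fluorescence, 10 s baseline plus 110 s post-stimulus | evaluation = ratio B score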
KCNK9 inh = blocks the human KCNK9 two-pore domain potassium channel | HEK293 KCNK9, FluxOR thallium flux fluorescence; active compounds read low | hit rate 1.2% among 310,000 | B-score at 10 µM;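 active = ratio B-score over 3 SD below the library mean, with starting fluorescence within 5 SD of its mean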;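 also: negative B-score means less thallium flux so channel inhibition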
Kir21 inh = Kir2.1 (mouse) channel inhibition; P35561; HEK293-Kir2.1, FluxOR thallium flux fluorescence; active compounds read low; B-score at 10 µM; hit rate 0.85% among 310,000; AID 1672;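 active = fluorescence ratio B-score at or below minus 3 SD of library scores, with starting-brightness B-score within 2 SD, cut at about -4.2 in these data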;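 also: channel flux triggered by added potassium and thallium sulfate stimulus; B-score of peak minus minimum fluorescence over baseline after thallium stimulus; more negative B-score means stronger Kir2.1 block with less thallium influx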
KCNQ1 inh = inhibitors of human KCNQ1 potassium channel | P51787 | CHO-K1 KCNQ1, FluxOR thallium flux fluorescence; active compounds read high | hit rate 1.3% among 310,000 | B-score at 10 µM;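 active = compounds whose thallium flux B-score, printed positive for inhibition, exceeds three library SD while starting fluorescence stays within three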;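 also: channel opened by potassium depolarization with thallium stimulus after 20 min compound exposure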
KCNK3 block = human KCNK3 channel inhibition, primary screen. CHO-KCNK3 thallium flux, FluxOR fluorescence; active compounds read low. B-score at 10 µM. hit rate 0.84% among 340,000;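 active = B-score under library mean minus 4 SD, starting fluorescence ratio at most library mean plus 5 SD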;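 also: more negative B-score means stronger inhibition of thallium flux through KCNK3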
hERG protect = hERG (human) protection from proarrhythmic block; CHO-hERG, FluxOR thallium flux, dofetilide IC70 present; activation (rescue from dofetilide block), less the hit threshold, % at 10 µM; Q12809; hit rate 0.51% among 310,000; AID 1511;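 active = activation above the mean of controls blocked by dofetilide plus 5 SD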;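 also: thallium influx through hERG after potassium depolarization seen as dye fluorescence rise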
KCNK3 confirm = human KCNK3 channel inhibition, confirmation assay | shares compounds with KCNK3 block | CHO-KCNK3 thallium flux, FluxOR fluorescence; 0% buffer, 100% carvedilol maximal block | ratio percent of control, % at 10 µM | hit rate 99% among 2,400;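 active = ratio percent of control, averaged over triplicates, above buffer control mean plus 5 SD, cut at about 64% in these data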;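 also: ratio is the fluorescence rise from min to max over baseline after thallium stimulus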
KCNK3 uninduced = counter-screen for KCNK3 inhibitors: effect in non-induced cells; shares compounds with KCNK3 block; non-induced KCNK3 parental cells, FluxOR thallium flux; active compounds read low; thallium flux ratio (lower = more inhibition) at 10 µM; hit rate 40% among 2,400; AID 651747;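 active = thallium flux ratio, averaged over three wells, more than 5 SD below the buffer control mean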;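 also: host cells are CHO cells without KCNK3 induction; ratio is peak minus trough fluorescence over baseline then normalized to buffer controls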
Starred values were filed as active, the others as inactive; i = inactive; . = not tested or not shown.

SMILES	KCNQ1 pot	KCNK9 inh	Kir21 inh	KCNQ1 inh	KCNK3 block	hERG protect	KCNK3 confirm	KCNK3 uninduced
Cn1c(SCc2ccccc2Br)nc2ccccc2c1=O	i	i	1.65	i	-9.04*	-11.2	134.3*	i
Cc1ccc(OCCCNC2CCCC2)cc1	i	i	2.35	i	i	-8.9	.	.
Cc1ccc(N(CC(=O)NC2CCCCC2)C(=O)CNC(=O)c2ccco2)cc1F	i	i	-0.02	i	i	-7.1	.	.
O=C(CCCOc1ccccc1)N1CCCc2ccccc21	i	i	-2.13	i	i	-3.9	.	.
CN1CCc2c(n(CC(O)CN(CCO)CCO)c3ccccc23)C1=O (configuration not stated)	i	i	-0.64	i	i	-7.8	.	.
O=C(COC(=O)c1cc(Br)ccc1O)Nc1cc(S(=O)(=O)N2CCCC2)ccc1Cl	i	-6.62*	2.28	i	-9.5*	-20.6	96.0*	i
O=C(c1ccccc1)c1ccc(Sc2ccc([N+](=O)[O-])cc2)cc1	i	i	-0.84	i	-8.83*	-20.5	115.0*	0.146*
Cc1cc(C(=O)CN2C(=O)c3cccc(N)c3C2=O)c(C)n1Cc1cccs1	i	i	-2.1	i	-10.9*	-7.5	121.3*	i
CC(C)(C)[C@H]1COC(=O)[C@H](NC(=O)OCC2c3ccccc3-c3ccccc32)C/C=C\C[C@@H](CC(=O)N[C@@H](CO)Cc2ccccc2)C(=O)N1	.	.	.	.	i	.	.	.
CCN(c1cccc(C)c1)S(=O)(=O)c1ccc(-c2cc(C)no2)s1	i	i	1.55	i	-8.79*	-8.8	102.7*	i
Cc1noc(C)c1COc1ccccc1C(=O)NCc1ccccc1Cl	i	i	-2.87	i	-8.82*	-11.8	104.7*	i
Cc1coc2c1c(C)cc1oc(=O)c(CC(=O)N[C@@H](CC(C)C)C(=O)O)c(C)c12	i	i	1.28	i	i	-11.5	.	.
COc1ccc(C2CC(=O)C=C(NCCC(C)C)C2)cc1 (configuration not stated)	i	i	1.6	i	-22.2*	-15.5	111.3*	i
Cn1c(SCc2cccc(Br)c2)nc2ccccc2c1=O	i	i	-1.03	i	-10.3*	-13.8	160.0*	0.0823*
Cc1nc2sc(C(c3ccc(Cl)cc3)N3CCN(c4ccccc4F)CC3)c(O)n2n1 (configuration not stated)	i	i	1.82	i	i	-6.4	.	.
Cc1ccc(CNC(=O)C2CCCN2S(=O)(=O)c2ccc(Cl)cc2)cc1 (configuration not stated)	i	i	2.19	i	i	-11.8	.	.
FC(F)(F)c1cnc(COc2ccc(Cl)cc2Cl)c(Cl)c1	i	i	0.09	i	-9.65*	-2.5	102.3*	i
CCc1cc2c(=O)n(Cc3ccco3)c(SCC(=O)N(C)C3CCS(=O)(=O)C3)nc2s1 (configuration not stated)	i	i	0.27	i	-9.92*	-16.8	100.0*	i
COc1ccc(OC)c(C2NC(=O)N(C)C(C)=C2C(=O)OCc2ccccc2)c1 (configuration not stated)	i	i	1.25	i	-9.28*	-10.9	140.7*	0.105*
O=C(Nc1ncc(S(=O)(=O)c2ccc([N+](=O)[O-])cc2)s1)c1ccccc1F	i	i	-0.42	i	i	-4.1	.	.
O=C(Nc1cccnc1)c1cc(-c2cccnc2)nc2ccc(Br)cc12	i	-7.73*	-2.38	i	-13.3*	-16.0	123.7*	0.122*
COc1ccc(CCNC(=S)N2CCN(S(=O)(=O)c3ccccc3F)CC2)cc1	i	i	-0.86	i	i	-8.6	.	.
CCC(C)NC(=O)CN1c2cccc3cccc(c23)S1(=O)=O (configuration not stated)	i	i	-2.31	i	i	-4.3	.	.
Cc1ccc(CNC(=O)CNC(=S)N(Cc2ccccc2)Cc2ccccc2F)cc1	i	i	0.24	i	i	1.5	.	.
Cc1cccc(-n2c(SCC(=O)N3CC(=O)Nc4ccccc43)nc3ccccc3c2=O)c1	i	i	-0.02	i	-10.4*	-15.3	100.0*	i
SMILES	KCNQ1 pot	KCNK9 inh	Kir21 inh	KCNQ1 inh	KCNK3 block	hERG protect	KCNK3 confirm	KCNK3 uninduced
O=C(Nc1cccc(NC(=O)c2ccccc2Cl)c1)c1ccc(F)cc1	i	i	1.68	i	-9.33*	-5.2	95.3*	i
CCN(C(=O)CSc1nc2ccccc2c(=O)n1Cc1ccc(C)cc1)C1CCS(=O)(=O)C1 (configuration not stated)	i	i	-0.61	i	-9.51*	-12.2	97.0*	i
COc1cccc(-c2csc(NC3OC(=O)c4c3ccc(OC)c4OC)n2)c1 (configuration not stated)	i	i	-1.56	i	i	-11.0	.	.
O=c1c2ccccc2nc(SCc2nc3ccccc3s2)n1Cc1ccco1	i	i	0.13	i	-12.3*	-4.7	126.7*	0.152*
Cc1cc(NCc2ccccc2)nc(-c2ccccc2O)n1	i	i	0.77	i	-10.5*	-7.5	132.7*	0.133*
O=C(COC(=O)c1ccccc1-c1nc2ccccc2s1)NC1CCS(=O)(=O)C1 (configuration not stated)	i	i	-0.87	i	i	-6.7	.	.
CCCOc1ccc(C2NC(=S)NC(C)=C2C(=O)c2ccccc2)cc1OC (configuration not stated)	i	i	-0.05	i	-9.81*	-10.6	97.0*	i
C=CCSc1nc(N(CC)CC)c2sccc2n1	i	i	-1.34	i	-10.1*	-5.7	121.0*	i
CCCc1cc(=O)oc2cc(OCc3ccc(C(=O)O)cc3)ccc12	i	i	-0.18	i	i	0.1	.	.
COc1ccc(S(=O)(=O)N2CC3CCCN3c3cc(C(F)(F)F)ccc32)cc1 (configuration not stated)	i	i	0.94	i	i	-11.8	.	.
O=C(Nc1cccc(NC(=O)c2cccnc2)c1)c1ccccc1	i	i	0.58	i	-9.07*	0.5	96.3*	i
CCCCC(=O)Nc1ccc(C(=O)c2ccccc2)cc1	i	-6.81*	2.28	i	i	-17.5	96.3*	i
COc1ccc(NC(=O)NCCN2CCN(c3cc(OC)ccc3OC)CC2)cc1	i	i	-0.1	i	i	-6.8	.	.
CC1Sc2ccc(S(=O)(=O)N(C)Cc3ccccc3)cc2NC1=O (configuration not stated)	i	i	0.53	i	-10.3*	-4.6	93.3*	i
O=C(N/N=C/c1cccnc1)c1ccccc1OCc1cccc(Br)c1	i	i	0.15	i	i	-10.8	.	.
